The target in experiment [1] is Luciferin 4-monooxygenase (Photinus pyralis) (UniProt P08659). Description: Inhibition of Photinus pyralis fire fly luciferase assessed as reduction in light production at 10 times MIC for Pseudomonas aeruginosa PAO1 H103 by ATP bioluminescence assay. In short, it runs like this:
(§1)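 Firefly luciferase kit mix (luciferin, MgSO4, DTT, EDTA, BSA, tricine) was combined with peptide at 1, 3 or 10× MIC against P. aeruginosa PAO1 H103. ATP (200 µM) was added to start the reaction and luminescence was read, with an ATP standard curve. Activity was scored by the lowest MIC multiple giving ≥75% loss of light.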

Experiment [2] has as its system Pseudomonas aeruginosa. Description: Antimicrobial activity against Pseudomonas aeruginosa PAO1 H103. Type of experiment: functional.
Experiment [3] in a line: Inhibition of DNA polymerase assessed as reduction in PCR products at MIC for Pseudomonas aeruginosa PAO1 H103 by qPCR. For orientation: Real-time PCR tracks product formation cycle by cycle.
Experiment [4] in a line: Inhibition of DnaK assessed as reduction in ATP turnover at MIC for Pseudomonas aeruginosa PAO1 H103 by ATPase assay. In short, it runs like this: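 DnaK ATPase run in 20 mM HEPES pH 8, 10 mM Mg acetate, 100 mM NaCl with 200 µM [α-32P]ATP (~8 Ci/mmol) and peptide at 1× MIC (control without peptide), 37°C for 15 min. Stopped with EDTA/SDS and imaged by phosphorimager. Turnover was taken as the ADP fraction of total spots, corrected for no-protein background, mean of two independent assays.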

Experiment [5] concerns the target Luciferin 4-monooxygenase (Photinus pyralis) (UniProt P08659). Description: Inhibition of Photinus pyralis fire fly luciferase assessed as reduction in light production at 3 times MIC for Pseudomonas aeruginosa PAO1 H103 by ATP bioluminescence assay. In short, it runs like this:
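Commercial ATP bioluminescence kit with lyophilized firefly luciferase, luciferin, MgSO4, DTT, EDTA, BSA and tricine buffer. An ATP standard curve was run. Peptide was premixed with the kit solution, and ATP (200 µM) was added to start the reaction. Luminescence was read. Peptides were tested at 1×, 3× and 10× their MIC against P. aeruginosa PAO1 H103. Scoring was ≥75% loss of light at 3× MIC.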

Experiment [6] in a line: Inhibition of DNA polymerase assessed as reduction in PCR products at 3 times MIC for Pseudomonas aeruginosa PAO1 H103 by qPCR.
The target in experiment [7] is Luciferin 4-monooxygenase (Photinus pyralis) (UniProt P08659). Kind of experiment: Inhibition of Photinus pyralis fire fly luciferase assessed as reduction in light production at 1 times MIC for Pseudomonas aeruginosa PAO1 H103 by ATP bioluminescence assay. An outline of the steps:
as §1

Values after ≈ are worked out from the molar mass of the structure shown. Active and inactive are the calls of the source. No cut-off for these calls is given here. Square brackets hold non-standard residues; d marks the D form. Peptide text beside a SMILES is read from it. Orn = NCCC[C@H](N)C(=O)O

For orientation: inhibition means the share of the control response that was lost under treatment. One may read the MIC as the least concentration at which growth counts as inhibited. The low end stands for inhibition by little substance, the high end for a need for much substance.

Sequence of Luciferin 4-monooxygenase (Photinus pyralis) (P08659 whole entry): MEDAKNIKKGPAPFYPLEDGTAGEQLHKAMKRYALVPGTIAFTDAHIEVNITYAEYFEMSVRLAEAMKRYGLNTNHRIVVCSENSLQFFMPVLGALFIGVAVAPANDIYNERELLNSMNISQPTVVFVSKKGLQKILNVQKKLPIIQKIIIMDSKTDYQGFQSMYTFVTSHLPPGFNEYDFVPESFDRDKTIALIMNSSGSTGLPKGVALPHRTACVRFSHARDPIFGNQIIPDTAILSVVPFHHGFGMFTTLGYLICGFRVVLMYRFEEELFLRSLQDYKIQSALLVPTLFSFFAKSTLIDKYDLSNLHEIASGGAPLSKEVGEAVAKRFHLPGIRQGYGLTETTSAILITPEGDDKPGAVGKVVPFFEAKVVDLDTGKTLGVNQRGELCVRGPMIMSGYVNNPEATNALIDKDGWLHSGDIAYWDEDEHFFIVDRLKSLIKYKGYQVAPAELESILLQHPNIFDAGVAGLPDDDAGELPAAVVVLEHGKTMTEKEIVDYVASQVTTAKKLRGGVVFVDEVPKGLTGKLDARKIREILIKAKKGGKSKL

As for `CC[C@H](C)[C@H](NC(=O)CNC(=O)[C@@H](NC(=O)[C@H](CCCCN)NC(=O)[C@H](CCCCN)NC(=O)[C@H](Cc1ccccc1)NC(=O)[C@H](CC(C)C)NC(=O)[C@H](CCCCN)NC(=O)[C@H](Cc1c[nH]c2ccccc12)NC(=O)[C@@H](N)CCCCN)[C@@H](C)CC)C(=O)NCC(=O)N[C@@H](C)C(=O)N[C@H](C(=O)N[C@@H](CC(C)C)C(=O)N[C@@H](CCCCN)C(=O)N[C@H](C(=O)N[C@@H](CC(C)C)C(=O)N[C@H](C(=O)N[C@H](C(=O)NCC(=O)N[C@@H](CC(C)C)C(=O)N1CCC[C@H]1C(=O)N[C@@H](C)C(=O)N[C@@H](CC(C)C)C(=O)N[C@H](C(=O)N[C@@H](CO)C(=O)O)[C@@H](C)CC)[C@@H](C)O)[C@@H](C)O)C(C)C)C(C)C`, the inhibition result in experiment [1] is “inactive”. Besides, inhibition of growth in experiment [2] (MIC) required 2 µg/mL (≈ 0.715 µM).
Regarding `CC[C@H](C)[C@H](NC(=O)[C@H](CC(C)C)NC(=O)[C@H](C)NC(=O)[C@@H]1CCCN1C(=O)[C@H](CC(C)C)NC(=O)CNC(=O)[C@@H](NC(=O)[C@@H](NC(=O)[C@H](CC(C)C)NC(=O)[C@@H](NC(=O)[C@H](CCCCN)NC(=O)[C@H](CCCCN)NC(=O)[C@@H](NC(=O)[C@H](C)NC(=O)[C@@H](NC(=O)[C@@H](NC(=O)[C@H](CC(C)C)NC(=O)[C@H](CCCCN)NC(=O)[C@H](CCCCN)NC(=O)[C@@H](NC(=O)[C@H](Cc1ccccc1)NC(=O)[C@H](CO)NC(=O)[C@H](CCCCN)NC(=O)[C@H](Cc1c[nH]c2ccccc12)NC(=O)[C@@H](N)CCCCN)[C@@H](C)CC)[C@@H](C)O)[C@@H](C)O)C(C)C)C(C)C)[C@@H](C)O)[C@@H](C)O)C(=O)N[C@@H](CO)C(=O)O`, the inhibition entry in experiment [3], in experiment [1] and in experiment [4] was “inactive” throughout. This compound also came in with an MIC in experiment [2] of 2 µg/mL (≈ 0.696 µM).
Regarding `CC(C)C[C@@H]1NC(=O)[C@H](CCCN)NC(=O)[C@H](C(C)C)NC(=O)[C@@H]2CCCN2C(=O)[C@@H](Cc2ccccc2)NC(=O)[C@H](CC(C)C)NC(=O)[C@H](CCCN)NC(=O)[C@H](C(C)C)NC(=O)[C@@H]2CCCN2C(=O)[C@@H](Cc2ccccc2)NC1=O` [GRAMICIDIN S] (cyclo(L[dF]PV[Orn]L[dF]PV[Orn])), the inhibition entry in experiment [3] and in experiment [1] was “inactive” throughout. This compound registered an MIC in experiment [2] of 0.2 µg/mL (≈ 0.175 µM).
Turning to `CC(C)[C@H](NC(=O)[C@H](CCCNC(=N)N)NC(=O)[C@H](Cc1ccccc1)NC(=O)[C@H](CS)NC(=O)[C@H](Cc1c[nH]c2ccccc12)NC(=O)[C@H](CCCNC(=N)N)NC(=O)[C@@H](N)CCCNC(=N)N)C(=O)N[C@@H](CS)C(=O)N[C@@H](Cc1ccc(O)cc1)C(=O)N[C@@H](CCCNC(=N)N)C(=O)NCC(=O)N[C@@H](Cc1ccccc1)C(=O)N[C@@H](CS)C(=O)N[C@@H](Cc1ccc(O)cc1)C(=O)N[C@@H](CCCNC(=N)N)C(=O)N[C@@H](CCCCN)C(=O)N[C@@H](CS)C(=O)N[C@@H](CCCNC(=N)N)C(N)=O` [POLYPHEMUSIN I] (H-RRWCFRVCYRGFCYRKCR-NH2), the inhibition in experiment [1] was more than 75%. Further, the lowest concentration to inhibit growth in experiment [2] (MIC) was 2 µg/mL (≈ 0.814 µM).
On the same counts, the results for GENTAMICIN are “inactive” and 25 µg/mL.
On the same counts, the results for H-KWKSFIKKLTSAAKKVVTTAKPLISS-OH are “inactive” and 2 µg/mL.
On to H-KWKSFLKTFKSAVKTVLHTALKAISS-OH, for which the inhibition entry in experiment [3], in experiment [1] and in experiment [4] was “inactive” each time. Besides, the lowest concentration to inhibit growth in experiment [2] (MIC) was 2 µg/mL.
In the case of H-KWKSFLRTFKSPVRTVFHTALKPISS-OH, the inhibition entry in experiment [1] is “inactive”. This compound also showed an MIC in experiment [2] of 16 µg/mL.
Consider H-KWKSFLRTLKSPAKTVFHTALKAISS-OH, for which, in experiment [1], the inhibition entry is “inactive”. Also, it took 16 µg/mL to inhibit growth in experiment [2] (MIC).
On to H-RAVAVIIRLRRV-NH2, for which, in experiment [2], it took 33 µg/mL to inhibit growth (MIC). In addition, in experiment [5], the inhibition is more than 75%.
Regarding H-RLARIVPIRVAR-NH2, the inhibition result in experiment [1] was “inactive”. Besides, the MIC in experiment [2] is more than 250 µg/mL.
As for H-RLARIVVIRVAR-NH2, the inhibition entry in experiment [3] and in experiment [4] was “Active” in each case. Further, in experiment [2], the MIC was determined as 50 µg/mL. Besides, the inhibition in experiment [5] was more than 75%.
In the case of H-RLWRIVVIRVAR-NH2, the inhibition result in experiment [6] and in experiment [4] was “Active” throughout. The compound further gave an MIC in experiment [2] of 8 µg/mL. In addition, the inhibition in experiment [7] was determined as 75%.
As to H-RRAAVVLIVIRR-NH2, in experiment [2], the MIC came out at 7 µg/mL. Also, the inhibition in experiment [5] was more than 75%.
In the case of H-RRWKIVVIRWRR-NH2, the inhibition result in experiment [3] and in experiment [4] was “Active” throughout. The compound also gave an MIC in experiment [2] of 2 µg/mL. Moreover, the inhibition in experiment [7] was 75%.
On to H-RRWRIVVIRVRR-NH2, for which the MIC in experiment [2] was found to be 2 µg/mL. In experiment [7], the inhibition amounted to 75%.
Consider H-VRLRIRVAVIRA-NH2, for which the inhibition in experiment [1] was more than 75%. This compound gave an MIC in experiment [2] of 10 µg/mL.
In the case of POLYMYXIN B, the inhibition result in experiment [3] and in experiment [4] was “inactive” in each case. This compound yielded an MIC in experiment [2] of 0.5 µg/mL.

The values above are taken from ChEMBL document CHEMBL1671728, “Short cationic antimicrobial peptides interact with ATP” (2010).
